Reference: ChEMBL document CHEMBL1148755, “Structural analogues of smoothened intracellular loops as potent inhibitors of Hedgehog pathway and cancer cell growth” (J Med Chem, 2007)
Activity calls are given as the source filed them. No cut-off for these calls is given here. Peptide text beside a SMILES is read from it. * marks the point of attachment. Palmitoyl = CCCCCCCCCCCCCCCC(=O)*

Experiments:
[1] = tested on: SK-MEL-2; assay: Growth inhibition of SK-Mel2 melanoma cells after 48 hrs by MTT assay; type: functional, cell-based, Homo sapiens; conditions: Homo sapiens, SK-MEL-2, 48 h
In short: (§1)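 Cells seeded at 200-400 per well in DMEM with 10% FBS and left to attach for 24 h. The next day, inhibitor in medium at 2× was added in an equal volume, and cells were incubated 48 h in a CO2 incubator. Reference plates were read at time of addition for T0 density. MTT staining was read as absorbance at 544 nm and compared with untreated control cells.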

[2] = tested on: MCF7; assay: Growth inhibition of breast cancer MCF7 cells after 48 hrs by MTT assay; type: functional, cell-based; conditions: Homo sapiens; in short: as §1

| Compound | IC50 [1] [nM] | Activity [2] |
| --- | --- | --- |
| CCCCCCCCCCCCCCCC(=O)N[C@@H](CC(C)C)C(=O)N[C@H](C(=O)N[C@@H](Cc1ccc(O)cc1)C(=O)N[C@@H](C)C(=O)N[C@@H](Cc1c[nH]c2ccccc12)C(=O)N[C@@H](Cc1cnc[nH]1)C(=O)N[C@H](C(=O)N[C@@H](CO)C(=O)N[C@@H](Cc1ccccc1)C(=O)N[C@@H](CCCCN)C(=O)N[C@@H](C)C(=O)N[C@@H](CC(C)C)C(=O)NCC(=O)N[C@H](C(=O)N[C@H](C(=O)N[C@@H](Cc1ccc(O)cc1)C(=O)N[C@@H](CCC(N)=O)C(=O)N1CCC[C@H]1C(=O)N[C@@H](CC(C)C)C(=O)N[C@@H](CO)C(=O)NCC(=O)N[C@@H](CCCCN)C(=O)N[C@@H](Cc1ccc(O)cc1)C(=O)N[C@@H](CO)C(=O)N[C@@H](Cc1ccc(O)cc1)C(=O)O)[C@@H](C)O)[C@@H](C)O)[C@@H](C)O)[C@@H](C)O (Palmitoyl-LTYAWHTSFKALGTTYQPLSGKYSY-OH) | 450 | Active |
| CCCCCCCCCCCCCCCC(=O)N[C@@H](CCCNC(=N)N)C(=O)NCC(=O)N[C@H](C(=O)N[C@@H](CCSC)C(=O)N[C@H](C(=O)N[C@@H](CC(C)C)C(=O)N[C@@H](Cc1ccccc1)C(=O)N[C@@H](CO)C(=O)N[C@H](C(=O)N[C@@H](CCCCN)C(=O)N[C@@H](CO)C(=O)N[C@@H](CC(N)=O)C(=O)N[C@@H](Cc1c[nH]cn1)C(=O)N1CCC[C@H]1C(=O)NCC(=O)N[C@@H](CC(C)C)C(=O)N[C@@H](CC(C)C)C(=O)N[C@@H](CO)C(=O)N[C@@H](CCC(=O)O)C(=O)N[C@@H](CCCCN)C(=O)N[C@@H](C)C(=O)N[C@@H](C)C(=O)N[C@@H](CO)C(=O)N[C@@H](CCCCN)C(=O)N[C@H](C(=O)N[C@@H](CC(N)=O)C(=O)N[C@@H](CCC(=O)O)C(=O)N[C@H](C(=O)N[C@@H](CCSC)C(=O)N[C@@H](CC(C)C)C(=O)O)[C@@H](C)O)[C@@H](C)CC)[C@@H](C)CC)[C@@H](C)O)C(C)C (Palmitoyl-RGVMTLFSIKSNHPGLLSEKAASKINETML-OH) | 640 | Active |
| CCCCCCCCCCCCCCCC(=O)N[C@H](C(=O)N[C@@H](Cc1ccccc1)C(=O)N[C@H](C(=O)N[C@@H](C)C(=O)N[C@@H](CC(=O)O)C(=O)N[C@@H](Cc1c[nH]c2ccccc12)C(=O)N[C@@H](CCCNC(=N)N)C(=O)N[C@@H](CC(N)=O)C(=O)N[C@@H](CO)C(=O)N[C@@H](CC(N)=O)C(=O)N[C@@H](CCCNC(=N)N)C(=O)N[C@@H](Cc1ccc(O)cc1)C(=O)O)C(C)C)[C@@H](C)O (Palmitoyl-TFVADWRNSNRY-OH) | – | Active |
